Values belong to the compound of their own block, whether it stands above or below them.
Columns and labels:
Format in all cases: functional
[1] = organism: Mus musculus; assay: In vitro reversal activity versus ~90% block by rocuronium in isolated mouse hemidiaphragm, expressed as % of maximum reversal at a conc. of 360 uM
[2] = organism: Mus musculus; assay: In vitro reversal activity versus ~90% block by rocuronium in isolated mouse hemidiaphragm, expressed as effective conc.
[3] = tested on: Cavia porcellus; assay: In vivo reversal activity versus ~90% block by rocuronium in guinea pig, expressed as % maximum reversal at 1018 umol/kg conc.
Summary of the method: (§1)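 Male Dunkin-Hartley guinea pigs (600-900 g), anaesthetized ip with pentobarbitone 10 mg/kg plus urethane 1000 mg/kg, tracheotomized and ventilated. Continuous iv rocuronium infusion (~10 nmol kg-1 min-1) was raised to a steady 85-90% block. Increasing iv doses of agent were given cumulatively. ED50 = 50% recovery versus preblock twitch, by regression. Mean ± SEM of at least two experiments, or one.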

[4] = tested on: Cavia porcellus; assay: In vivo reversal activity versus ~90% block by rocuronium in guinea pig; summary of the method: as §1
[5] = organism: Mus musculus; assay: In vitro reversal activity versus ~90% block by rocuronium in isolated mouse hemidiaphragm, expressed as % of maximum reversal at 10.8uM conc.
[6] = tested on: Cavia porcellus; assay: In vivo reversal activity versus ~90% block by rocuronium in guinea pig, expressed as % of maximum reversal at 33.1 umol/kg conc.
Summary of the method: (§2)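 Male Dunkin-Hartley guinea pigs (600-900 g) anaesthetized ip with pentobarbitone 10 mg/kg plus urethane 1000 mg/kg, tracheotomized and artificially ventilated. Continuous iv rocuronium bromide infusion (~10 nmol kg-1 min-1) raised until steady-state twitch block of 85-90%. Increasing single iv doses of reversal agent given by a separate catheter. Max reversal is peak twitch recovery versus preblock height at highest dose tested; means ± SEM, n ≥ 2 or single experiment.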

[7] = organism: Mus musculus; assay: In vitro reversal activity versus ~90% block by rocuronium in isolated mouse hemidiaphragm, expressed as % of maximum reversal at 252 uM conc.
[8] = tested on: Cavia porcellus; assay: In vivo reversal activity versus ~90% block by rocuronium in guinea pig, expressed as % of maximum reversal at 11 umol/kg conc.; summary of the method: as §1
[9] = organism: Mus musculus; assay: In vitro reversal activity versus ~90% block by rocuronium in isolated mouse hemidiaphragm, expressed as % of maximum reversal at 14.4 uM conc.
[10] = tested on: Cavia porcellus; assay: In vivo reversal activity versus ~90% block by rocuronium in guinea pig, expressed as % of maximum reversal at 3.2 umol/kg conc.; summary of the method: as §2
[11] = tested on: Felis catus; assay: Percent of maximum change of decrease in HR (bpm) by vagal stimulation in anesthetized cat (dosed with standard combination of neostigmin (24.3 umol/kg) + atropine 15 umol/kg)
[12] = tested on: Felis catus; assay: Percent of maximum change of HR in anesthetized cat (dosed with standard combination of neostigmin (24.3 umol/kg) + atropine 15 umol/kg)
[13] = tested on: Felis catus; assay: Percent of maximum change in BP in anesthetized cat (dosed with standard combination of neostigmin (24.3 umol/kg) + atropine 15 umol/kg)
[14] = tested on: Felis catus; assay: Percent increase in contraction of nictitating membrane in anesthetized cat (dosed with standard combination of neostigmin (24.3 umol/kg) + atropine 15 umol/kg)
[15] = tested on: Cavia porcellus; assay: In vivo reversal activity versus ~90% block by rocuronium in guinea pig, expressed as % of maximum reversal at 9.6 […] conc.; summary of the method: as §2
[16] = organism: Mus musculus; assay: In vitro reversal activity versus ~90% block by rocuronium in isolated mouse hemidiaphragm, expressed as % of maximum reversal at 16.2 uM conc.
[17] = tested on: Cavia porcellus; assay: In vivo reversal activity versus ~90% block by rocuronium in guinea pig, expressed as % of maximum reversal at 2.1 umol/kg conc.; summary of the method: as §2
[18] = tested on: Cavia porcellus; assay: In vivo reversal activity versus ~90% block by rocuronium in guinea pig, expressed as % of maximum reversal at 0.2 umol/kg conc.; summary of the method: as §1
[19] = organism: Mus musculus; assay: In vitro reversal activity versus ~90% block by rocuronium in isolated mouse hemidiaphragm, expressed as % of maximum reversal at 3.6 uM conc.
[20] = tested on: Cavia porcellus; assay: In vivo reversal activity versus ~90% block by rocuronium in guinea pig, expressed as % of maximum reversal at 1.7 umol/kg conc.; summary of the method: as §1
[21] = organism: Mus musculus; assay: In vitro reversal activity versus ~90% block by rocuronium in isolated mouse hemidiaphragm, expressed as % of maximum reversal at 7.2 uM conc.
[22] = organism: Mus musculus; assay: In vitro reversal activity versus ~90% block by rocuronium in isolated mouse hemidiaphragm, expressed as % of maximum reversal at 144 uM conc.
[23] = tested on: Cavia porcellus; assay: In vivo reversal activity versus ~90% block by rocuronium in guinea pig, expressed as % of maximum reversal at 47umol/kg conc.; summary of the method: as §2
[24] = tested on: Cavia porcellus; assay: In vivo reversal activity versus ~90% block by rocuronium in guinea pig, expressed as % of maximum reversal at 1.6 umol/kg conc.; summary of the method: as §1
[25] = organism: Mus musculus; assay: In vitro reversal activity versus ~90% block by rocuronium in isolated mouse hemidiaphragm, expressed as % of maximum reversal at 2.9 uM conc.

SMILES: O=C([O-])c1ccccc1SCC1O[C@@H]2O[C@@H]3C(CO)O[C@H](O[C@@H]4C(CO)O[C@H](O[C@@H]5C(CO)O[C@H](O[C@@H]6C(CO)O[C@H](O[C@@H]7C(CO)O[C@H](O[C@@H]8C(CO)O[C@H](O[C@@H]9C(CO)O[C@H](O[C@H]1C(O)C2O)C(O)C9O)C(O)C8O)C(O)C7O)C(O)C6O)C(O)C5O)C(O)C4O)C(O)C3O.[Na+] (some centres undefined)
Max reversal [7]: 86.3%
Max reversal [8]: 93%
EC50 [2]: 97.6 µM
ED50 [4]: 1.3 µmol/kg

SMILES: O=C([O-])CCCSCC1O[C@@H]2O[C@@H]3C(CSCCCC(=O)[O-])O[C@H](O[C@@H]4C(CSCCCC(=O)[O-])O[C@H](O[C@@H]5C(CSCCCC(=O)[O-])O[C@@H](O[C@@H]6C(CSCCCC(=O)[O-])O[C@H](O[C@@H]7C(CSCCCC(=O)[O-])O[C@H](O[C@@H]8C(CSCCCC(=O)[O-])O[C@H](O[C@H]1C(O)C2O)C(O)C8O)C(O)C7O)C(O)C6O)C(O)C5O)C(O)C4O)C(O)C3O.[Na+].[Na+].[Na+].[Na+].[Na+].[Na+].[Na+] (some centres undefined)
EC50 [2]: 5 µM
Max reversal [9]: 95.3%
Max reversal [10]: 99.6%
ED50 [4]: 0.49 µmol/kg

SMILES: CN(C)C(=O)Oc1cccc([N+](C)(C)C)c1.CN1[C@@H]2CC[C@H]1C[C@H](OC(=O)C(CO)c1ccccc1)C2.[Br-] (some centres undefined)
Decrease [11]: -64.8%
HR [12]: -7.1 beats min-1
BP [13]: 17.7 mmHg
Increase [14]: -7.2%

SMILES: O=S(=O)([O-])CCCSCC1O[C@@H]2O[C@@H]3C(CSCCCS(=O)(=O)[O-])O[C@H](O[C@@H]4C(CSCCCS(=O)(=O)[O-])O[C@H](O[C@@H]5C(CSCCCS(=O)(=O)[O-])O[C@H](O[C@@H]6C(CSCCCS(=O)(=O)[O-])O[C@H](O[C@@H]7C(CSCCCS(=O)(=O)[O-])O[C@H](O[C@@H]8C(CSCCCS(=O)(=O)[O-])O[C@H](O[C@@H]9C(CSCCCS(=O)(=O)[O-])O[C@H](O[C@H]1C(O)C2O)C(O)C9O)C(O)C8O)C(O)C7O)C(O)C6O)C(O)C5O)C(O)C4O)C(O)C3O.[Na+].[Na+].[Na+].[Na+].[Na+].[Na+].[Na+].[Na+] (some centres undefined)
Max reversal [18]: 98.6%
EC50 [2]: 1.8 µM
Max reversal [19]: 99.3%
ED50 [4]: 0.07 µmol/kg

SMILES: O=S(=O)([O-])CSCC1O[C@@H]2O[C@@H]3C(CSCS(=O)(=O)[O-])O[C@H](O[C@@H]4C(CSCS(=O)(=O)[O-])O[C@H](O[C@@H]5C(CSCS(=O)(=O)[O-])O[C@H](O[C@@H]6C(CSCS(=O)(=O)[O-])O[C@H](O[C@@H]7C(CSCS(=O)(=O)[O-])O[C@H](O[C@@H]8C(CSCS(=O)(=O)[O-])O[C@H](O[C@@H]9C(CSCS(=O)(=O)[O-])O[C@H](O[C@H]1C(O)C2O)C(O)C9O)C(O)C8O)C(O)C7O)C(O)C6O)C(O)C5O)C(O)C4O)C(O)C3O.[Na+].[Na+].[Na+].[Na+].[Na+].[Na+].[Na+].[Na+] (some centres undefined)
EC50 [2]: 0.36 µM
Max reversal [20]: 106.5%
Max reversal [21]: 101.4%
ED50 [4]: 0.06 µmol/kg

SMILES: OCC1O[C@@H]2O[C@@H]3C(CO)O[C@H](O[C@@H]4C(CO)O[C@H](O[C@@H]5C(CO)O[C@H](O[C@@H]6C(CO)O[C@H](O[C@@H]7C(CO)O[C@H](O[C@@H]8C(CO)O[C@H](O[C@@H]9C(CO)O[C@H](O[C@H]1C(O)C2O)C(O)C9O)C(O)C8O)C(O)C7O)C(O)C6O)C(O)C5O)C(O)C4O)C(O)C3O (some centres undefined)
Max reversal [22]: 94.1%
EC50 [2]: 34.6 µM
Max reversal [23]: 104.7%
ED50 [4]: 4 µmol/kg

Now from value to compound, other results behind:

EC50 [2]: > 360 µM
SMILES: OCC1O[C@@H]2O[C@@H]3C(CO)O[C@H](O[C@@H]4C(CO)O[C@H](O[C@@H]5C(CO)O[C@H](O[C@@H]6C(CO)O[C@H](O[C@@H]7C(CO)O[C@H](O[C@H]1C(O)C2O)C(O)C7O)C(O)C6O)C(O)C5O)C(O)C4O)C(O)C3O (some centres undefined)
Max reversal [1]: 9.7%
Max reversal [3]: 6.4%
ED50 [4]: 1580 µmol/kg

EC50 [2]: 5 µM
SMILES: NC(=O)CCCSCC1O[C@@H]2O[C@@H]3C(CSCCCC(N)=O)O[C@H](O[C@@H]4C(CSCCCC(N)=O)O[C@H](O[C@@H]5C(CSCCCC(N)=O)O[C@H](O[C@@H]6C(CSCCCC(N)=O)O[C@H](O[C@@H]7C(CSCCCC(N)=O)O[C@H](O[C@@H]8C(CSCCCC(N)=O)O[C@H](O[C@@H]9C(CSCCCC(N)=O)O[C@H](O[C@H]1C(O)C2O)C(O)C9O)C(O)C8O)C(O)C7O)C(O)C6O)C(O)C5O)C(O)C4O)C(O)C3O (some centres undefined)
Max reversal [5]: 85.4%
Max reversal [6]: 94.2%
ED50 [4]: 0.58 µmol/kg

EC50 [2]: 6.5 µM
SMILES: O=C([O-])CSCC1O[C@@H]2O[C@@H]3C(CSCC(=O)[O-])O[C@H](O[C@@H]4C(CSCC(=O)[O-])O[C@H](O[C@@H]5C(CSCC(=O)[O-])O[C@@H](O[C@@H]6C(CSCC(=O)[O-])O[C@H](O[C@@H]7C(CSCC(=O)[O-])O[C@H](O[C@@H]8C(CSCC(=O)[O-])O[C@H](O[C@H]1C(O)C2O)C(O)C8O)C(O)C7O)C(O)C6O)C(O)C5O)C(O)C4O)C(O)C3O.[Na+].[Na+].[Na+].[Na+].[Na+].[Na+].[Na+] (some centres undefined)
Max reversal [15]: 89.6%
Max reversal [16]: 97.3%
ED50 [4]: 0.93 µmol/kg

EC50 [2]: 9.1 µM
SMILES: O=C(O)CCOCCSCC1O[C@@H]2O[C@@H]3C(CSCCOCCO)O[C@H](O[C@@H]4C(CSCCOCCO)O[C@H](O[C@@H]5C(CSCCOCCO)O[C@H](O[C@@H]6C(CSCCOCCO)O[C@H](O[C@@H]7C(CSCCOCCO)O[C@H](O[C@@H]8C(CSCCOCCO)O[C@H](O[C@@H]9C(CSCCOCCO)O[C@H](O[C@H]1C(O)C2O)C(O)C9O)C(O)C8O)C(O)C7O)C(O)C6O)C(O)C5O)C(O)C4O)C(O)C3O (some centres undefined)
Max reversal [16]: 66.1%
Max reversal [17]: 92.2%
ED50 [4]: 0.47 µmol/kg

EC50 [2]: 1.4 µM
SMILES: O=C([O-])Cc1ccc(SCC2O[C@@H]3O[C@@H]4C(CSc5ccc(CC(=O)[O-])cc5)O[C@H](O[C@@H]5C(CSc6ccc(CC(=O)[O-])cc6)O[C@H](O[C@@H]6C(CSc7ccc(CC(=O)[O-])cc7)O[C@H](O[C@@H]7C(CSc8ccc(CC(=O)[O-])cc8)O[C@H](O[C@@H]8C(CSc9ccc(CC(=O)[O-])cc9)O[C@H](O[C@@H]9C(CSc%10ccc(CC(=O)[O-])cc%10)O[C@H](O[C@@H]%10C(CSc%11ccc(CC(=O)[O-])cc%11)O[C@H](O[C@H]2C(O)C3O)C(O)C%10O)C(O)C9O)C(O)C8O)C(O)C7O)C(O)C6O)C(O)C5O)C(O)C4O)cc1.[Na+].[Na+].[Na+].[Na+].[Na+].[Na+].[Na+].[Na+] (some centres undefined)
Max reversal [24]: 103.8%
Max reversal [25]: 98.9%
ED50 [4]: 0.14 µmol/kg

Reference: ChEMBL document CHEMBL1135836, “Cyclodextrin-derived host molecules as reversal agents for the neuromuscular blocker rocuronium bromide: synthesis and structure-activity relationships” (J Med Chem, 2002)
